Where “and” joins values, the source holds several entries; their conditions need not be identical. Equal entries are not always repeated.
Test system: U2OS
Assay: Multiplex assay against U2OS
Assay type: toxicity, cell-based
Settings: human
In short: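 Live cells carried four stains from seeding: Hoechst33342, BioTracker Green Microtubule Cytoskeleton Dye, MitoTracker Red and Annexin V Alexa Fluor 680. They were imaged on a CQ1 microscope at 37°C and 5% CO2 after compound addition. Using CellPathfinder machine-learning gating, cells were split into Hoechst high-intensity objects or normal cells, normal cells into healthy, pyknosed or fragmented nuclei, and pyknosed cells into mitotic or apoptotic; tubulin, mitochondrial-mass and membrane-permeability phenotypes are per cents of healthy-nucleus cells.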

[1] = 12 h, 1 µM, compound concentration 1 uM
[2] = 12 h, 10 µM, compound concentration 10 uM
[3] = 24 h, 1 µM, compound concentration 1 uM
[4] = 24 h, 10 µM, compound concentration 10 uM
[5] = 48 h, 1 µM, compound concentration 1 uM
[6] = 48 h, 10 µM, compound concentration 10 uM

## CC(=O)NCCc1c(Cc2ccccc2)[nH]c2ccccc12 [LUZINDOLE]
[1]
  Population Apoptotic (%): 72% and 100%
  Population Fragmented Nuclei (%): 25% and 19%
  Population Healthy Nuclei (%): 65% and 77%
  Population Hoechst High Intensity Objects (%): 3% and 2%
  Population Membrane Permeable-Phenotype (%): 3% and 6%
  Population Mitochondria Different-Phenotype (%): 4% and 2%
  Population Normal (%): 96% and 97%
  Population Pyknosed Nuclei (%): 9% and 3%
  Population Tubulin-Different-Phenotype (%): 1% and 2%
  Total Cell Count: 233 and 134
[2]
  Population Apoptotic (%): 81% and 76%
  Population Fragmented Nuclei (%): 26% and 13%
  Population Healthy Nuclei (%): 65% and 78%
  Population Hoechst High Intensity Objects (%): 2% and 1%
  Population Membrane Permeable-Phenotype (%): 8% and 5%
  Population Mitochondria Different-Phenotype (%): 3% and 2%
  Population Mitotic Cells (%): 18% and 23%
  Population Normal (%): 97% and 98%
  Population Pyknosed Nuclei (%): 7%
  Population Tubulin-Different-Phenotype (%): 4% and 3%
  Total Cell Count: 291 and 179
[3]
  Population Apoptotic (%): 90% and 88%
  Population Fragmented Nuclei (%): 19% and 18%
  Population Healthy Nuclei (%): 68% and 70%
  Population Hoechst High Intensity Objects (%): 4% and 0%
  Population Membrane Permeable-Phenotype (%): 2% and 5%
  Population Mitochondria Different-Phenotype (%): 3% and 1%
  Population Mitotic Cells (%): 10% and 11%
  Population Normal (%): 95% and 99%
  Population Pyknosed Nuclei (%): 12% and 10%
  Population Tubulin-Different-Phenotype (%): 3% and 4%
  Total Cell Count: 260 and 156
[4]
  Population Apoptotic (%): 88% and 85%
  Population Fragmented Nuclei (%): 25% and 11%
  Population Healthy Nuclei (%): 66% and 80%
  Population Hoechst High Intensity Objects (%): 2% and 0%
  Population Membrane Permeable-Phenotype (%): 6%
  Population Mitochondria Different-Phenotype (%): 3% and 1%
  Population Mitotic Cells (%): 12% and 15%
  Population Normal (%): 97% and 99%
  Population Pyknosed Nuclei (%): 7% and 8%
  Population Tubulin-Different-Phenotype (%): 4% and 3%
  Total Cell Count: 342 and 236
[5]
  Population Apoptotic (%): 91% and 80%
  Population Fragmented Nuclei (%): 16% and 11%
  Population Healthy Nuclei (%): 74% and 77%
  Population Hoechst High Intensity Objects (%): 2% and 1%
  Population Membrane Permeable-Phenotype (%): 3% and 8%
  Population Mitochondria Different-Phenotype (%): 2% and 1%
  Population Mitotic Cells (%): 8% and 20%
  Population Normal (%): 97% and 98%
  Population Pyknosed Nuclei (%): 9% and 11%
  Population Tubulin-Different-Phenotype (%): 2% and 4%
  Total Cell Count: 395 and 217
[6]
  Population Apoptotic (%): 89% and 100%
  Population Fragmented Nuclei (%): 21% and 11%
  Population Healthy Nuclei (%): 69% and 82%
  Population Hoechst High Intensity Objects (%): 2% and 1%
  Population Membrane Permeable-Phenotype (%): 6% and 5%
  Population Mitochondria Different-Phenotype (%): 3% and 2%
  Population Mitotic Cells (%): 10% and 0%
  Population Normal (%): 97% and 98%
  Population Pyknosed Nuclei (%): 8% and 5%
  Population Tubulin-Different-Phenotype (%): 3%
  Total Cell Count: 446 and 354

Source: ChEMBL document CHEMBL5724801, “EUbOPEN Chemogenomics Library - Multiplex” (2024)
